Rows were chosen to be rich in hits. Some 4.7% of all compounds tested hit in one or more screens of this group.
aSyn UTR inh: 5' untranslated region of α-synuclein, MLPCN primary screen. inhibition, % (tested at 7.5 µM). alpha-synuclein 5'UTR reporter, inhibitor activity. 300,000 tested, 0.82% active. AID 1813; in the data active means inhibition above about 60%;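 further: H4 neuroglioblastoma cells stably carrying SNCA 5'UTR luciferase fusion; 0% = DMSO wells and 100% = positive control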
IMP-1 inhibitor: blocks Pseudomonas aeruginosa IMP-1 metallo-beta-lactamase; purified IMP-1, nitrocefin hydrolysis, epi-absorbance fluorescence; inhibition, % at 5.6 µM; 290,000 tested, 0.45% active;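 active means inhibition above the mean plus 3 SD of all compounds in the same screening run, cut at about 4.5% in these data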;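 further: 0% = IMP-1 with DMSO and 100% = DMSO wells lacking enzyme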
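system = purified recombinant IMP-1 beta-lactamase | amount = 0.2 nM IMP-1, as dispensed | medium = HEPES buffer pH 7.1 with ZnSO4 and Brij 35 | times = 25 °C, 15 min preincubation, 25 min reaction | detection = plate fluorescence quenching by hydrolysis product, ex 480/em 530 nm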
Mdm2 MdmX PPI: disrupts the human Mdm2-MdmX interaction; O15151+Q00987; SaOS-2 split-luciferase Mdm2/MdmX complementation, luminescence; inhibition, % at 8 µM; 330,000 tested, 3% active; AID 485346;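 active means inhibition of at least 50% at 8 µM in the primary screen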
Target sequence (O15151 whole entry, looked up): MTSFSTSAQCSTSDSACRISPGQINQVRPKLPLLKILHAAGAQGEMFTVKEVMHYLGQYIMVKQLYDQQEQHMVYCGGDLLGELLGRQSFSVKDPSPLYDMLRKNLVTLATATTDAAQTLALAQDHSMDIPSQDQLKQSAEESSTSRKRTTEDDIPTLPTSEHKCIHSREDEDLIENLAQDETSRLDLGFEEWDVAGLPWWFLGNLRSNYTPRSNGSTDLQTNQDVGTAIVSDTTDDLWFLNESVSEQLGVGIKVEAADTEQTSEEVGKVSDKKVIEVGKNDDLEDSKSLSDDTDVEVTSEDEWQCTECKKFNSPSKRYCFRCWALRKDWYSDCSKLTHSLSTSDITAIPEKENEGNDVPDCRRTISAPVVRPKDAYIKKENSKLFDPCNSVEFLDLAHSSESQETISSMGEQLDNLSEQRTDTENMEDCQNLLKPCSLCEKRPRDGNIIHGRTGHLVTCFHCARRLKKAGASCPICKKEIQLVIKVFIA
Target sequence (Q00987 whole entry, looked up): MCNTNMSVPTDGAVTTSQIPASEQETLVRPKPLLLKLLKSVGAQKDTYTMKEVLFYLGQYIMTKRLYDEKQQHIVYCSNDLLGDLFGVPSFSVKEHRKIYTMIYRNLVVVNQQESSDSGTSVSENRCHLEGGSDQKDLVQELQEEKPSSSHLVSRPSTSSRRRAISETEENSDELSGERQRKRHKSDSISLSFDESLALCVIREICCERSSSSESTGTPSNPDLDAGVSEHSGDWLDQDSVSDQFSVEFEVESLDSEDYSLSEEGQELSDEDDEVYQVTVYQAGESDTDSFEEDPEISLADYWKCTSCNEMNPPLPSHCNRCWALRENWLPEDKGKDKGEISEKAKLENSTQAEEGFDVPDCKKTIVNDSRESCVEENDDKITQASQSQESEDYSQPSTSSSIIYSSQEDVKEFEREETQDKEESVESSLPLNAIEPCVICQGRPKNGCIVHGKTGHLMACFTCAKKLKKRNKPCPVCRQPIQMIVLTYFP
697 NFkB inh: lowers PMA/ionomycin-induced NF-kB signal in 697 B cells; 697 B-cell NF-kB luciferase reporter, 16 h; inhibition, % at 4 µM; 330,000 tested, 0.33% active; in the data active means inhibition above about 35%
Jurkat NFkB inh: inhibitors of the PMA/ionomycin-induced NF-kB reporter in Jurkat cells; PMA/ionomycin-induced NF-kB luciferase reporter, luminescence; inhibition, % at 4 µM; 330,000 tested, 0.53% active; in the data active means inhibition above about 50%
VIM-2 inhibitor: inhibitors of Pseudomonas aeruginosa VIM-2 metallo-beta-lactamase. inhibition, % at 5.6 µM. purified VIM-2, nitrocefin hydrolysis, epi-absorbance fluorescence. AID 1527. 290,000 tested, 0.89% active;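 active means inhibition above the mean of all tested compounds plus 3 SD, cutoff set per screening run, cut at about 7.5% in these data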;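 further: red hydrolysis product quenches plate fluorescence so inhibitors raise well fluorescence; 0% = enzyme with DMSO and 100% = DMSO without enzyme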
Mdm2-MdmX conf: confirmation of human Mdm2/MdmX interaction inhibitors; AID 489028; shares compounds with Mdm2 MdmX PPI; Mdm2-MdmX binding, luminescent assay; inhibition, % at 8 µM; 10,000 tested, 55% active; in the data active means inhibition above about 40%
Full FLuc ctr: full-length luciferase inhibition in Mdm2/MdmX counter-screen. inhibition, % at 8 µM. AID 504607. SaOS-2 full-length luciferase counterscreen, luminescence. 6,200 tested, 77% active. shares compounds with Mdm2 MdmX PPI;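 active means mean inhibition at 8 µM reaching about 37%, which flags the compound as non-specific, limit read from the data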;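 further: p53-null SaOS-2 cells with luciferase driven by a doxycycline-inducible promoter; compound on cells about two nights before reading with doxycycline added after day one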
An asterisk follows results filed as active.

Results for O=C(CCC1CCCCC1)Nc1ccccc1O ?
aSyn UTR inh: -163; IMP-1 inhibitor: -3; Mdm2 MdmX PPI: -30; 697 NFkB inh: -72; Jurkat NFkB inh: -84; VIM-2 inhibitor: 0

Results for COc1ccc(-c2csc3nc(C)nc(N4CCC(C)CC4)c23)cc1OC ?
aSyn UTR inh: 14; IMP-1 inhibitor: -3; Mdm2 MdmX PPI: 66*; 697 NFkB inh: 34; Jurkat NFkB inh: -1; VIM-2 inhibitor: -1; Mdm2-MdmX conf: 38; Full FLuc ctr: 84*

Results for O=C(Nc1ccc(-c2nc3cc(NC(=O)c4cccs4)ccc3o2)cc1)c1cccs1 ?
aSyn UTR inh: -23; IMP-1 inhibitor: -3; Mdm2 MdmX PPI: 60*; 697 NFkB inh: -8; Jurkat NFkB inh: 5; VIM-2 inhibitor: -1; Mdm2-MdmX conf: 23

What do the screens show for `O=C(Nc1ccc(N2CCOCC2)c(Cl)c1)c1c(F)c(F)c(F)c(F)c1F`?
aSyn UTR inh: 10; IMP-1 inhibitor: -2; Mdm2 MdmX PPI: 57*; 697 NFkB inh: -6; Jurkat NFkB inh: 10; VIM-2 inhibitor: -5; Mdm2-MdmX conf: 46*; Full FLuc ctr: 45*

What do the screens show for `CCN1CCN(CCCNC(=O)c2ccc(/C=C3/Oc4ccccc4N(Cc4cccc(C)c4)C3=O)cc2)CC1`?
aSyn UTR inh: 101*; IMP-1 inhibitor: 0; Mdm2 MdmX PPI: 100*; 697 NFkB inh: -19; Jurkat NFkB inh: 24; VIM-2 inhibitor: 1; Mdm2-MdmX conf: 33

How did Cc1cc(OCC(=O)Nc2ccccn2)c2c(C)c(C)c(=O)oc2c1 do in these assays?
aSyn UTR inh: -36; IMP-1 inhibitor: -3; Mdm2 MdmX PPI: 52*; 697 NFkB inh: 19; Jurkat NFkB inh: -6; VIM-2 inhibitor: 2; Mdm2-MdmX conf: -5

Results for O=C(CN1CCOCC1)Nc1ncc(Cc2cccc(Cl)c2Cl)s1 ?
aSyn UTR inh: 1; IMP-1 inhibitor: -5; Mdm2 MdmX PPI: 9; 697 NFkB inh: -2; Jurkat NFkB inh: 5; VIM-2 inhibitor: -4

How did CCc1cc(=O)oc2c(CN3CCCC3)c(O)c(Cl)cc12 do in these assays?
aSyn UTR inh: 15; IMP-1 inhibitor: 3; Mdm2 MdmX PPI: 21; 697 NFkB inh: 14; Jurkat NFkB inh: 19; VIM-2 inhibitor: 1

How did Oc1cc(-c2ccncc2)cc2cccnc12 do in these assays?
Mdm2 MdmX PPI: 91*; 697 NFkB inh: -3; Jurkat NFkB inh: 17; Mdm2-MdmX conf: 66*; Full FLuc ctr: 52*

How did COc1ccc(-c2cc(C(=O)N(C)CCc3ccc(OC)c(OC)c3)c3ccccc3n2)cc1 do in these assays?
aSyn UTR inh: 29; IMP-1 inhibitor: -1; Mdm2 MdmX PPI: 14; 697 NFkB inh: 11; Jurkat NFkB inh: -15; VIM-2 inhibitor: -2

Results for Cc1ccc(NC(=S)N2CCCC2)cc1Cl ?
IMP-1 inhibitor: -3; Mdm2 MdmX PPI: 11; 697 NFkB inh: -4; Jurkat NFkB inh: -23; VIM-2 inhibitor: -4

Results for CCOCCCNC(=O)CCn1nc(-c2ccc(Cl)cc2)ccc1=O ?
aSyn UTR inh: 7; IMP-1 inhibitor: 0; Mdm2 MdmX PPI: 2; 697 NFkB inh: -5; Jurkat NFkB inh: -8; VIM-2 inhibitor: 0

Results for CCCCN1C(=O)C(=O)N(CC(=O)Nc2sc(C)c(C)c2C(=O)OC)C1=O ?
Mdm2 MdmX PPI: 24; 697 NFkB inh: 5; Jurkat NFkB inh: -14

What do the screens show for `COc1ccc(CC(=O)Nc2cc3oc4ccccc4c3cc2OC)cc1`?
aSyn UTR inh: -162; IMP-1 inhibitor: -1; Mdm2 MdmX PPI: -166; 697 NFkB inh: -32; Jurkat NFkB inh: -80; VIM-2 inhibitor: 0

How did Fc1cccc(Nc2c3c(nc4ccccc24)CCC3)c1 do in these assays?
aSyn UTR inh: 14; IMP-1 inhibitor: -2; Mdm2 MdmX PPI: 30; 697 NFkB inh: -11; Jurkat NFkB inh: -12; VIM-2 inhibitor: 4

What do the screens show for `O=c1c2ccccc2nc(COc2ccccc2)n1/N=C/c1c[nH]c2ccccc12`?
aSyn UTR inh: -22; IMP-1 inhibitor: -4; Mdm2 MdmX PPI: 27; 697 NFkB inh: -4; Jurkat NFkB inh: -12; VIM-2 inhibitor: -3

How did CCN1C(=O)[C@H]2[C@@H](c3ccc(-c4ccc(C(C)=O)cc4)c(OC)c3)N3CCCC[C@@]3(C(=O)OC)[C@H]2C1=O do in these assays?
Mdm2 MdmX PPI: 15; 697 NFkB inh: -44; Jurkat NFkB inh: -6

How did Cc1cc(NC(=O)c2cncc(Br)c2)ccc1NC(=O)c1cc2ccccc2o1 do in these assays?
aSyn UTR inh: 78*; IMP-1 inhibitor: -4; Mdm2 MdmX PPI: 74*; 697 NFkB inh: -50; Jurkat NFkB inh: 8; VIM-2 inhibitor: -1; Mdm2-MdmX conf: 51*; Full FLuc ctr: 29

What do the screens show for `Cc1ccc(N(CC(=O)NC(C)(C)C)C(=O)CCC(=O)Nc2nccs2)c(C)c1`?
aSyn UTR inh: -6; IMP-1 inhibitor: -2; Mdm2 MdmX PPI: -3; 697 NFkB inh: -5; Jurkat NFkB inh: 1; VIM-2 inhibitor: -1

How did Cc1ccc(NC(=O)CCNS(=O)(=O)c2ccc3c(c2)CCC(=O)N3)cc1 do in these assays?
aSyn UTR inh: 9; IMP-1 inhibitor: -3; Mdm2 MdmX PPI: 8; 697 NFkB inh: 22; Jurkat NFkB inh: -3; VIM-2 inhibitor: -3

Results for O=[N+]([O-])c1cc(CN2CCN(c3ccccc3)CC2)c(O)c2ncccc12 ?
aSyn UTR inh: 82*; IMP-1 inhibitor: -5; Mdm2 MdmX PPI: 75*; 697 NFkB inh: -6; Jurkat NFkB inh: 9; VIM-2 inhibitor: -4; Mdm2-MdmX conf: 79*; Full FLuc ctr: 42*

How did Cc1nnc(SC(=O)N2c3ccccc3Sc3ccccc32)s1 do in these assays?
aSyn UTR inh: -66; IMP-1 inhibitor: -3; Mdm2 MdmX PPI: 97*; 697 NFkB inh: -93; Jurkat NFkB inh: 13; VIM-2 inhibitor: -2; Mdm2-MdmX conf: 98*; Full FLuc ctr: 52*

Results for Cc1cc(-c2csc3ncnc(N4CCN(C)CC4)c23)cc(C)c1C ?
aSyn UTR inh: -4; IMP-1 inhibitor: -2; Mdm2 MdmX PPI: 36; 697 NFkB inh: -1; Jurkat NFkB inh: -14; VIM-2 inhibitor: 1

How did COC(=O)c1ccc(CNC(=O)c2ccc(OCC(=O)N3CCOCC3)c(OC)c2)cc1 do in these assays?
aSyn UTR inh: -5; Mdm2 MdmX PPI: 4; 697 NFkB inh: -2; Jurkat NFkB inh: 4
